Screening results as filed in PubChem BioAssay.
PAFAH1B3 inh: PAFAH1B3 (human) inhibition. Q15102. recombinant PAFAH1B3, FP-rhodamine probe, fluorescence polarization. inhibition, % at 3.39 µM. 340,000 compounds, 0.28% hits;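 active means inhibition above the screen-wide average of all tested compounds plus 3 SD, cut at about 25% in these data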;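 further: 0% = enzyme with DMSO only and 100% = wells lacking PAFAH1B3 protein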
PAFAH1B2 FP inh: blocks human PAF acetylhydrolase 1b catalytic subunit 2; 340,000 compounds, 1.2% hits; P68402; AID 492953; recombinant PAFAH1B2, FP-rhodamine activity probe, fluorescence polarization; inhibition, % at 3.39 µM;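 active means inhibition above the mean of all tested compounds plus 3 SD, cut at about 24% in these data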;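 further: 0% = enzyme with DMSO and 100% = wells lacking PAFAH1B2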
ASAP1 GAP inh: inhibitors of human ASAP1 ArfGAP activity; AID 624377; 360,000 compounds, 0.19% hits; inhibition, % at 16.5 µM; Q9ULH1; ASAP1-stimulated ARF1 GTP hydrolysis, GDP FP detection; in the data active means inhibition above about 25%;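 further: 0% = vehicle with enzyme and substrate and 100% = no enzyme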
Target sequence (Q9ULH1 325-724 limits assumed): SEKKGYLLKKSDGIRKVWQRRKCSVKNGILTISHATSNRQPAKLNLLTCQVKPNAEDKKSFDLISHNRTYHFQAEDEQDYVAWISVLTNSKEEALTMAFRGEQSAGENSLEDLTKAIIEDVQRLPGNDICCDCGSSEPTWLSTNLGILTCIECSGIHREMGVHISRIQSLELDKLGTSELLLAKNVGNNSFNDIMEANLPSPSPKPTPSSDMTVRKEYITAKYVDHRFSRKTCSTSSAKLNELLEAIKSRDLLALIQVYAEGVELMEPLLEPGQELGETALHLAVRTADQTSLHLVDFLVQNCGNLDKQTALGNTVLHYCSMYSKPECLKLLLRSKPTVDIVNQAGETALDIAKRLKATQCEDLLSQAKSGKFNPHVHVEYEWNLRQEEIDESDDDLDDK
pPAFAH FP inh: pPAFAH (human) enzyme inhibition | Q13093 | recombinant pPAFAH, FP-rhodamine probe fluorescence polarization | inhibition, % at 3.39 µM | 330,000 compounds, 1.5% hits;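 active means inhibition above the mean inhibition across the screen plus 3 SD, cut at about 25% in these data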;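 further: inhibitors block binding of the rhodamine activity-based probe so polarization drops; 0% = enzyme with DMSO and 100% = wells lacking pPAFAH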
PAFAH2 FP inh: PAFAH2 (human) inhibition. Q99487. recombinant PAFAH2, FP-rhodamine activity probe, fluorescence polarization. inhibition, % at 3.39 µM. 340,000 compounds, 0.99% hits;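 active means inhibition above the mean over all tested compounds plus 3 SD, cut at about 30% in these data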;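 further: inhibitors block probe labeling of enzyme so polarization drops; 0% = enzyme with DMSO and 100% = wells lacking PAFAH2 protein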
ARFGAP1 inhibitor: rat ARFGAP1 inhibition. Q62848. Arfgap1-stimulated ARF1 GTP hydrolysis, GDP FP detection. inhibition, % at 16.5 µM. 360,000 compounds, 0.26% hits. AID 651572;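 active means inhibition above a per-plate limit, mean inhibition of low control wells plus 3 SD, cut at about 25% in these data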;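 further: 0% = DMSO wells with enzyme and 100% = wells lacking Arfgap1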
Target sequence (Q62848 1-136 limits assumed): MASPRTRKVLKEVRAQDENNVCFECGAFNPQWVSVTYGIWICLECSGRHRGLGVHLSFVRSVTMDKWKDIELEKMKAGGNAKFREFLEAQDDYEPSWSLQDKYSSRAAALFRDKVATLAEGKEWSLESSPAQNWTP
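Assay system: Rat Arfgap1 GAP domain (His6, aa 1-136), purified enzyme | Buffer or medium: HEPES 25 mM pH 7.5, NaCl 150 mM, MgCl2, DTT | Schedule: GTP hydrolysis reaction 2 h at 25 °C | Signal: FP of antibody-bound GDP Alexa 633 tracer, ex 620/em 688 nm | Measure: Percent inhibition of Arfgap1-stimulated GTP hydrolysis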
* marks the source's active call; other numbers are inactive results; x = no result shown. Most compounds without a hit are left out; they make up all but 2.7% or so of the library.

SMILES	PAFAH1B3 inh	PAFAH1B2 FP inh	ASAP1 GAP inh	pPAFAH FP inh	PAFAH2 FP inh	ARFGAP1 inhibitor
O=C(O)C1CCCN(S(=O)(=O)c2ccc(Cl)s2)C1 (stereo not drawn)	5.5	29.3*	3.8	4.5	-1.8	-5.2
O=C(COC(=O)Cc1ccc(Br)cc1)Nc1ccc(Cl)cn1	5.2	11.7	-7.8	25.5*	8.8	-2.0
CCN(CC(=O)NCc1ccc(F)cc1)CC(=O)Nc1cc(S(=O)(=O)N(C)C)ccc1C	-2.4	-2.7	14.3	28.7*	1.6	11.6
O=C(O)c1ccccc1NS(=O)(=O)c1ccc(NNC(=S)Nc2ccc(OC(F)F)cc2)c([N+](=O)[O-])c1	55.6*	59.8*	-15.8	x	70.1*	-5.1
CNc1nc(-c2ccccc2)nc(-c2ccc(OC)cc2)c1C#N	2.1	1.6	-13.1	-1.4	-2.5	-8.8
CN1C(=O)/C(=C/c2ccc(O)c([N+](=O)[O-])c2)N(C)C1=S	-1.3	6.7	-0.3	-2.5	-0.5	-13.5
CC(C)N(Cc1ccccc1)C(=O)CN1C(=O)NC(Cc2ccccc2)(c2ccccc2)C1=O (stereo not drawn)	6.8	26.0*	-15.8	4.6	-8.3	-3.5
COc1cc2c(c(OC)c1OC)CC(c1ccccc1)=C(c1ccccc1)CC2NC(=O)C(F)(F)F (stereo not drawn)	x	x	-3.4	x	x	-0.8
CC(=O)NCc1ccc(C(=O)COC(=O)COc2ccc(Cl)c(C)c2)s1	5.7	5.5	5.3	27.3*	3.6	-5.8
O=S(=O)(c1ccccc1)N1CCN(c2cccc(Cl)c2)CC1	6.6	3.3	3.7	9.3	7.0	4.3
O=C(NC(Nc1nc2ccc([N+](=O)[O-])cc2s1)(C(F)(F)F)C(F)(F)F)c1ccccc1Cl	-3.3	-4.6	0.9	33.0*	1.8	-1.9
Cc1ccc(NC2=C/C(=N/S(=O)(=O)c3cccs3)c3ccccc3C2=O)cc1C	9.7	-2.9	-6.2	-1.8	1.1	1.3
O=S1(=O)CC(N2CCN(CCO)CC2)CN1Cc1cn(Cc2ccc(F)cc2)nn1 (stereo not drawn)	x	x	0.7	x	x	6.6
O=C(NCc1ccccc1)[C@H]1CCCN1C(=O)[C@H]1CCCN1C(=O)c1ccc(F)c(F)c1	x	x	5.1	x	x	8.2
COC(=O)C1=C(C)N(Cc2ccccc2C(F)(F)F)C(=NCc2ccccc2C(F)(F)F)NC1c1cccc(C(F)(F)F)c1 (stereo not drawn)	x	x	1.3	x	x	0.3
O=C(C1CCCN1C(=O)c1cccs1)N1CCN(S(=O)(=O)c2ccc(F)cc2)CC1 (stereo not drawn)	11.0	28.8*	-5.3	1.7	-3.0	-2.2
Cc1ccc(C)c(S(=O)(=O)NC(C)CCc2ccccc2)c1 (stereo not drawn)	3.4	28.9*	-3.3	-5.0	8.6	8.9
CCOc1cc(-c2nn3cnnc3s2)cc(OCC)c1OCC	1.2	-3.8	5.8	27.9*	-9.0	-13.1
C[C@@H]1OC(C2CCCCC2)N(C)[C@H]2C[C@H]3c4[nH]c5c(-c6ccccc6)cccc5c4CCN3C(=O)[C@@H]12 (stereo partly drawn)	x	x	3.4	x	x	-6.6
CC1CCCC(NC(=O)COC(=O)c2ccc(S(=O)(=O)N3CCOCC3)cc2)C1C (stereo not drawn)	4.0	1.1	-9.0	3.7	-4.4	7.2
Cc1ccc(S(=O)(=O)NCCc2cc3ccc(C)cc3[nH]c2=O)cc1	-0.5	27.2*	7.1	7.2	-14.4	-3.6
C[C@H](O)[C@@H]1C(=O)N2CCc3c([nH]c4cccc(-c5ccccc5)c34)[C@@H]2C[C@@H]1N(C)C(=O)c1ccccc1	x	x	5.5	x	x	7.1
CCC(=O)Nc1c(C#N)c2nc3ccccc3nc2n1-c1ccc(C)cc1	6.3	3.2	-10.1	x	2.6	-1.7
COc1cccc2sc(Nc3nc(-c4cc5ccccc5oc4=O)cs3)nc12	9.5	7.6	22.9	5.3	1.7	30.4*
CCCn1cc2c(c1-c1ccc(C)cc1)c(=O)n(C)c(=O)n2C	9.5	-1.4	-2.3	-1.7	3.3	-0.4
SMILES	PAFAH1B3 inh	PAFAH1B2 FP inh	ASAP1 GAP inh	pPAFAH FP inh	PAFAH2 FP inh	ARFGAP1 inhibitor
Cn1c(CNS(=O)(=O)c2ccc(Br)cc2)n[nH]c1=S	9.8	24.4*	-3.0	6.9	4.1	-1.5
Cc1ccc(S(=O)(=O)NC(C)CCc2ccccc2)cc1 (stereo not drawn)	10.2	35.5*	0.8	10.1	-1.1	-0.2
COc1cc(N)c(Cl)cc1C(=O)OCC(=O)NCC1CCCO1 (stereo not drawn)	-2.0	5.1	17.4	1.6	8.6	-0.9
N#Cc1c(-c2ccccc2)nc(SCc2ccc(Cl)cc2)[nH]c1=O	-0.6	35.0*	-7.6	7.7	-10.1	-8.1
CCCCN1CC(N2CCCC2)CS1(=O)=O (stereo not drawn)	x	x	2.5	x	x	-7.5
Cc1noc(C)c1-c1nc(CS(=O)(=O)c2ccc(Cl)cc2)no1	4.7	29.7*	-9.6	-4.1	9.4	-8.1
COC(=O)c1ccc(N)cc1O	5.1	-4.9	6.2	-0.5	4.4	3.0
Cc1ccccc1NC1=C/C(=N\S(=O)(=O)c2ccc(C(=O)O)cc2)c2ccccc2C1=O	65.0*	34.4*	11.9	22.0	67.1*	-12.6
CC1(C)CC2CC(C)(CN2C(=O)CN2C(=O)c3ccccc3C2=O)C1 (stereo not drawn)	3.9	24.2*	12.2	4.7	-7.9	3.5
Cc1cc(C)nc(NNS(=O)(=O)c2ccc(Cl)cc2)n1	9.5	26.1*	7.1	1.2	9.8	-3.8
O=C(/C=C(\Nc1cccc(OC(F)F)c1)c1ccccc1)c1ccccc1	x	x	1.9	x	x	0.4
CC1Cc2ccccc2N1S(=O)(=O)c1cccc(C(=O)OCC(=O)NC2CCS(=O)(=O)C2)c1 (stereo not drawn)	-3.7	26.5*	0.6	10.9	17.1	-4.3
CCOC(=O)N1CCN(C(=O)COC(=O)Cc2ccc(Cl)cc2)CC1	7.9	4.7	-2.9	34.1*	4.4	9.2
CCN(C[C@H]1N[C@@](CC)(C(=O)OC)[C@H]2C(=O)N(Cc3ccccc3)C(=O)[C@@H]12)C(=O)NC(C)C	-1.5	8.5	6.2	0.2	1.2	5.4
O=C(OCCc1ccccc1)c1cc(O)c(O)c(O)c1	11.8	54.9*	4.4	14.6	16.9	-8.6
Cc1ccc(CSc2nc(N)cc(=O)[nH]2)cc1	-8.5	24.5*	2.6	1.6	-9.7	3.5
CCOC(=O)C1Nc2ccccc2C2C(O)C(O)CC12 (stereo not drawn)	37.7*	14.2	-3.6	17.8	12.6	5.0
COC(=O)N(C)C[C@@H]1OCc2cn(nn2)CCCC(=O)N([C@@H](C)CO)C[C@H]1C	x	x	-4.3	x	x	5.5
CC1(C(=O)NS(=O)(=O)c2cccc(C#N)c2)CCN1C(=O)CC1CCCCC1 (stereo not drawn)	x	x	-10.5	x	x	12.4
CCOc1ccc(C2C3=C(CCCC3=O)Nc3ccc4ncccc4c32)cc1 (stereo not drawn)	6.9	1.2	-13.9	28.7*	-0.1	-1.3
COc1ccccc1C1=NC(c2ccc(C)cc2)N=C1C (stereo not drawn)	7.9	7.7	1.6	24.6*	-3.5	-11.0
C[C@@H]1Cc2c(O)c(O)cc(O)c2C(=O)O1	14.0	1.0	x	9.1	8.7	x
N#Cc1c(N2CCN(C(=O)c3ccccc3Cl)CC2)nc(-c2ccccc2)c2c1CCCC2	5.0	-0.6	-4.1	1.6	4.3	2.7
Cc1ccc(/C(=N\O)c2oc3c(C)c4oc(=O)cc(C)c4cc3c2C)cc1	-3.8	-7.9	-7.2	-9.5	-24.0	0.7
